Assay outcomes as filed in PubChem BioAssay.
Sampled rows, rich in hits. Any-hit rate of the full collection: about 4.1%.
H9c2 TAG inh = triacylglycerol accumulation inhibition; H9c2 cells, Nile Red lipid (TAG) fluorescence; cells loaded with 200 µM oleic acid; inhibition, % at 12.5 µM; actives 0.66% (n = 230,000);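 active = pattern-corrected inhibition of lipid staining of at least 50% with the nuclear-stain viability signal not falling by more than 50%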;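 note: 0% = DMSO wells and 100% = triacsin C control wells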
Tb MetRS inh = Trypanosoma brucei MetRS inhibition; actives 0.4% (n = 360,000); purified T. brucei MetRS, ATP depletion, Kinase-Glo luminescence; inhibition, % at 11.9 µM; AID 624268;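 active = inhibition above a per-plate cutoff of the control wells' mean inhibition plus 3 SD, cut at about 5.5% in these data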;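 note: 0% = DMSO wells median and 100% = median of wells with control inhibitor compound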
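technique = Kinase-Glo luminescence, ATP depletion format | system = purified MetRS (methionyl-tRNA synthetase) enzyme from Trypanosoma brucei | timing = 15 min preincubation, 2 h reaction, all 25 °C | evaluation = percent inhibition versus plate control medians | dosing = single dose, 11.9 µM final nominal, 0.9% final DMSO | also added = substrates ATP, L-methionine and bulk Escherichia coli tRNA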
Efflux pump mplx = antifungal efflux pump inhibition, Nile Red retention; S. cerevisiae Candida pump triplex; inhibition, % at 10 µM; actives 0.44% (n = 330,000);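 active = plate passing quality check with inhibition over a set limit, or well fluorescence over plate mean plus 4 SD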;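 note: Nile Red retained in pooled yeast measured as flow cytometry median fluorescence; 0% = buffer negative control and 100% = Enniatin B positive control; higher means more Nile Red kept so more efflux inhibition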
AHR activator = human AHR activation; P35869; AHR-responsive luciferase reporter cells, luminescence; activation, % at 5 µM; actives 2.5% (n = 320,000); AID 2796; in the data active = activation above about 47%;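 note: 0% = vehicle wells and 100% = reference agonist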
Target sequence (P35869 whole entry, looked up): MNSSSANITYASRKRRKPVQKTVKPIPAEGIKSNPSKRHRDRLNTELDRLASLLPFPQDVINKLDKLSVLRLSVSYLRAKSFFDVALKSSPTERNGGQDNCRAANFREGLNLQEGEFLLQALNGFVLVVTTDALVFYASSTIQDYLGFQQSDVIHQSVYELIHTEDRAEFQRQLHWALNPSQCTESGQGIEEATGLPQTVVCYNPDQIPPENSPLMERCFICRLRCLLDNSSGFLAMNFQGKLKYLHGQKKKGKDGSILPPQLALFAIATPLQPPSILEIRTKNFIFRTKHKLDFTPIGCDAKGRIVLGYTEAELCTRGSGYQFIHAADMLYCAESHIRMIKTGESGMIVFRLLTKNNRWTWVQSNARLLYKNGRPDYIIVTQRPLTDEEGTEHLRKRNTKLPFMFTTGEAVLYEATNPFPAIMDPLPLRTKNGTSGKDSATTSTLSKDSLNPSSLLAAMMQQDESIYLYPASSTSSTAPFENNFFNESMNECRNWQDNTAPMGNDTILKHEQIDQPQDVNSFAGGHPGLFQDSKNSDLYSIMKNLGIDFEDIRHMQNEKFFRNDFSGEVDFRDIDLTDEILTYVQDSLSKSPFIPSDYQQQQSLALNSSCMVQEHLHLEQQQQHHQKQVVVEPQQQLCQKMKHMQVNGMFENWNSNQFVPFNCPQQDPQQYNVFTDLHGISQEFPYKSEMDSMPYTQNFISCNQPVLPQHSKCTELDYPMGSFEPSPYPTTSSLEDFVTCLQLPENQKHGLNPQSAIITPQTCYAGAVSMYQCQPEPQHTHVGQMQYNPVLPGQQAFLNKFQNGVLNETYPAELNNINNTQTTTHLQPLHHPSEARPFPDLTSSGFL
SMARCA2 activ = activators of SMARCA2 function; activation, % at 9.1 µM; MG213 cells, MMTV-luciferase reporter, dexamethasone, overnight; actives 1% (n = 370,000); in the data active = activation above about 7.8%;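 note: 0% = vehicle wells and 100% = reference activator wells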
SMARCA2 act conf = confirmation of SMARCA2 (BRM) function activators. shares compounds with SMARCA2 activ. MG213 cells, MMTV-luciferase with dexamethasone, luminescence, overnight; MG213 cells expressing E1A, Rb sequestered; DMSO wells 0%, reference activator 100%. activation, % at 9.1 µM. actives 30% (n = 3,500). AID 652260;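 active = activation above its plate's cutoff, the mean activation of tested wells plus 3 SD, cut at about 7.9% in these data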
GAL4-VP16 Luc = activates GAL4-VP16 luciferase, flagging SMARCA2 activator hits | activation, % at 9.1 µM | shares compounds with SMARCA2 activ | HEK293 GAL4-VP16 pG5luc reporter, luciferase luminescence; scaled: DMSO wells 0%, SAHA wells 100% | actives 41% (n = 3,500);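 active = activation above the solvent-only control well mean plus 3 SD, averaged across control plates, cut at about 5.2% in these data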
The depositor's hits bear a star; · = not tested or not shown.

SMILES | H9c2 TAG inh | Tb MetRS inh | Efflux pump mplx | AHR activator | SMARCA2 activ | SMARCA2 act conf | GAL4-VP16 Luc
O=C(/C=C\Nc1ccc2c(c1)OCO2)c1cccs1 | -12 | 0 | 0 | 31 | 10* | 9.8* | 5
Cc1cccc(CCNC(=O)c2ccc3c(c2)ncn3C2CCCCC2)c1 | · | · | · | · | 0 | · | ·
Cc1ccccc1N=C1SC(CC(=O)Nc2ccc3ccccc3c2)C(=O)N1Cc1ccccn1 (stereo not drawn) | · | -1 | 1 | 15 | -2 | · | ·
O=C(NNC(=S)Nc1ccc(F)cc1F)c1ccco1 | -14 | 0 | 0 | 14 | 12* | 8.6* | 3
S=c1[nH]ncn1/N=C/c1ccc(N2CCOCC2)cc1 | 11 | 0 | 0 | 4 | 9.2* | 9.2* | 11*
CCOC(=O)c1ccc(-n2c(CN3CCOCC3)nc3ccc([N+](=O)[O-])cc3c2=O)cc1 | 4 | 0 | 0 | 4 | 1 | · | ·
CC(=O)Nc1ccc2nc(NC(=O)c3cccs3)sc2c1 | 3 | 0 | 0 | 58* | 9.1* | 8.7* | 9.8*
CC(c1ccccc1)N1CCn2c(nc3cc(NC(=O)c4cccs4)ccc32)C1 (stereo not drawn) | · | 0 | 0 | 11 | 9.9* | 7 | 3
c1ccc(-c2ccc(-c3ccncn3)cc2)cc1 | -4 | 0 | 0 | 17 | 9.1* | 5 | 7.6*
Nc1ccc(C(=O)OCc2nc3cc4ccccc4cc3[nH]2)cc1 | 10 | 3 | 0 | 9 | 0 | · | ·
Cc1cc(Br)ccc1OCC(=O)NNC(=O)Cc1ccccc1 | · | 2 | 0 | -4 | 8.9* | -1 | 1
O=C(O)c1cccc(N/N=C/c2cccs2)c1 | · | 0 | 0 | -11 | 12* | 5 | 14*
CC(=O)n1cc(Nc2ccccc2C(=O)O)c2ccccc21 | -4 | -1 | 0 | 25 | 1 | · | ·
O=c1cc(-c2ccccc2)oc2cc(O)cc(O)c12 | · | 0 | 0 | 5 | 8.5* | 3 | 7.5*
ClC(Cl)(c1nnnn1-c1ccccc1)c1nnnn1-c1ccccc1 | · | 0 | 0 | 3 | 24* | -4 | -1
O=C(COc1ccc(Cl)cc1Cl)N/N=C/CCc1ccccc1 | · | 0 | 0 | 1 | 2 | · | ·
Brc1ccc(/C=N/Nc2nc3ccccc3o2)cc1 | · | 0 | 0 | 29 | 9.2* | 3 | 14*
CC(COc1ccc(C(C)C)cc1)NC(=O)c1ccc(Br)o1 (stereo not drawn) | -6 | 0 | -3 | 9 | 10* | 6 | 0
Cc1ccc(S(=O)(=O)NCc2cccnc2)cc1C(=O)N1CCCC1 | · | 0 | 0 | -1 | -1 | · | ·
CC1=[N+]([O-])C(C)(C)C(c2ccc(Br)cc2)=[N+]1[O-] | · | -1 | 0 | 1 | 12* | 1 | 0
CCOC(=O)COc1ccccc1C1Nc2ccccc2C(=O)N1c1cccc(Cl)c1 (stereo not drawn) | · | -2 | 0 | 5 | 8.2* | 7 | 6.0*
Cc1cccc(Cn2cc(CN3CC(N4CCN(CCOC(=O)c5cc6ccccc6o5)CC4)CS3(=O)=O)nn2)c1 (stereo not drawn) | · | · | · | · | -1 | · | ·
COc1ccc(CN2C(=O)C(C)Nc3ncnc(N4CCOCC4)c32)cc1 (stereo not drawn) | 24 | 0 | 0 | -1 | 0 | · | ·
O=C(NCCNc1ccc([N+](=O)[O-])cc1)c1ccccc1Cl | -2 | 0 | · | · | -2 | · | ·
Cc1noc(N)c1C(=O)Nc1ccc(F)c(Cl)c1 | 2 | 0 | 0 | 41 | -4 | · | ·
O=C1NC(c2ccccc2)c2c(-c3ccccc3)n[nH]c21 (stereo not drawn) | · | · | · | · | -1 | · | ·
Cc1ccc(NC(=O)Nc2ccc3c(c2)[C@]2(CC(=O)N(CC(C)C)C2c2ccccc2)C(=O)N3C)cc1Cl (stereo partly drawn) | · | · | · | · | -4 | · | ·
O=C(CCc1nc(-c2ccccc2F)no1)NCCc1cccc(F)c1 | · | · | · | · | -7 | · | ·
COc1ccc(CNc2ccc3cn[nH]c3c2)c(OC)c1OC | · | 3 | 1 | 27 | -2 | · | ·
